HIF activator: HIF pathway transcriptional activation. activation, % at 7.5 µM (by protocol). U2OS HRE-luciferase reporter, luminescence; normalized: DMSO 0%, desferrioxamine 100%. AID 1910. hit rate 0.32% among 300,000;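 active = mean activation of at least 10% of the iron chelator positive control signal, with at least half of replicates also reaching 10%; inconclusive = mean and replicate majority disagree about reaching 10%; inactive = mean and most replicates under 10%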
ARNT TACC3 PPI: disruptors of human ARNT/TACC3 interaction. hit rate 0.66% among 390,000. AlphaScreen His-ARNT PAS-B/GST-TACC3 binding, luminescence; TACC3 fragment carries E629A point mutation. Q9Y6A5. AID 623870. inhibition, % at 9.99 µM;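 active = mean inhibition of replicates at least 50% and at least half of replicates each reaching 50%; inconclusive = half or more replicates reach 50% but mean below 50%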
T cruzi inh: blocks replication of Trypanosoma cruzi | T. cruzi beta-gal in NIH3T3, luminescence, 90 h | hit rate 1.4% among 300,000 | inhibition, % (no concentration beside the values) | AID 1885;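 active = mean inhibition across valid replicates above about 55%, limit read from the data; inconclusive = mean below that limit but half or more replicates reach it; inactive = mean below it, under half of replicates reach it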;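 note: signal also drops with host cell toxicity which is not excluded here; higher percent means less beta-gal luminescence so fewer parasites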
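System: mouse NIH/3T3 fibroblasts infected with β-gal-expressing T. cruzi Tulahuen C4 / Input: NIH/3T3 cells, 5,000 per well / Buffer or medium: Low-serum DMEM with 2% FBS / Probe or stimulus: 5000 reporter trypomastigotes per well / Schedule: ≥90 h infection period, 3 h prior cell attachment / Measured by: GalScreen luminescence, 60 min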
AI-2 QS mod: modulators of Vibrio harveyi AI-2 quorum sensing system | Vibrio harveyi JMH597 AI-2 luminescence/OD600 ratio, 9 h; active compounds read low; strain lacks LuxN and CqsS sensors; 0 = neutral-control median | AID 2094 | activity change, % at 7.5 µM | hit rate 0.4% among 300,000; in the data active = activity change below about -75%, passing the limit was not always enough; inconclusive = no clear call, values can overlap the other calls;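 note: luminescence divided by OD600 gain over 9 h not by final OD600 alone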
Each line names hits and unclear results; the compound was inactive in the other large screens. Shown are actives, neighbours in structure and some others; about 2% of the full set was active somewhere.

Cc1cc(NS(=O)(=O)c2ccc(NC(=O)Cc3cccs3)cc2)no1	AI-2 QS mod -78.1
CN1CCN(C(=O)C[C@H]2C[C@H]3c4cc(NC(=O)Nc5ccccc5F)ccc4O[C@H]3[C@@H](CO)O2)CC1	none (no result: HIF activator, T cruzi inh, AI-2 QS mod)
CCC(=O)Nc1nc2ccc([N+](=O)[O-])cc2s1	T cruzi inh 63
CCCNC(=O)N1[C@H](CNC(=O)c2ccccc2)[C@@H](c2ccccc2)[C@@H]1CO	none (no result: HIF activator, T cruzi inh, AI-2 QS mod)
Cc1ccccc1N1CCN(C2=NC(=O)/C(=C/c3cn[nH]c3-c3ccccc3)S2)CC1	ARNT TACC3 PPI 21
Nc1ccc(S(=O)(=O)c2cccc(N)c2)cc1	none
Cc1c(C(=O)Nc2nc3ccccc3[nH]2)oc2ccc(Br)cc12	T cruzi inh 56
COC(=O)c1cc(NC(=O)CC2SC(=Nc3ccccc3)N(CCc3c[nH]c4ccccc34)C2=O)cc(C(=O)OC)c1 (centres undefined)	T cruzi inh 67
Cc1ccc(C)c(-c2nn(-c3cc(N4CCN(CCO)CC4)ccc3[N+](=O)[O-])c(=O)c3ccccc23)c1	T cruzi inh 61
CNC(=O)C[C@H]1CC[C@@H]2[C@H](COc3ccc(NS(=O)(=O)c4ccccc4C)cc3C(=O)N2C)O1	none (no result: HIF activator, T cruzi inh, AI-2 QS mod)
COc1ccccc1C(c1nnnn1Cc1ccco1)N1CCN(c2cccc(C)c2C)CC1 (centres undefined)	T cruzi inh 74
O=C(C[C@H]1CC[C@@H]2[C@H](COC[C@@H](O)CN2CC2CCOCC2)O1)N1CCOCC1	none (no result: HIF activator, T cruzi inh, AI-2 QS mod)
COc1ccc(C2=NN(C(=O)CSc3nc(=O)n4cccc(C)c4n3)C(c3ccc(C)cc3)C2)cc1 (centres undefined)	none
C/C(=N\NC(=O)c1cc2ccccc2cc1O)c1cccs1	T cruzi inh 55
CO[C@H]1CN(C)C(=O)c2cc(NC(C)=O)ccc2OC[C@@H](C)N(Cc2cc(F)ccc2F)C[C@@H]1C	none (no result: HIF activator, T cruzi inh, AI-2 QS mod)
COCCNC(=O)C1CCC(Cn2c(=S)[nH]c3ccccc3c2=O)CC1 (centres undefined)	none
CCCN(CCC)C(C)C(=O)NCC1(c2ccccc2)CCCC1 (centres undefined)	HIF activator 719
Cc1noc(C)c1S(=O)(=O)Nc1cccc2c1O[C@H](CN(C)Cc1ccc(-c3ccccc3)cc1)[C@H](C)CN([C@@H](C)CO)C2=O	none (no result: HIF activator, T cruzi inh, AI-2 QS mod)
COc1ccccc1NC(=O)N(C)C[C@@H]1Oc2ncc(C#CCN(C)C)cc2C(=O)N([C@H](C)CO)C[C@H]1C	none (no result: HIF activator, T cruzi inh, AI-2 QS mod)
CCCNC(=O)Cn1sc2nc(C)cc(C)c2c1=O	T cruzi inh 56
COCCN1C(=O)C(CC(=O)Nc2ccc(C(=O)O)cc2)SC1=Nc1ccccc1 (centres undefined)	none (no result: HIF activator, T cruzi inh)
CCN(CC)S(=O)(=O)c1ccc(N/N=C/c2cc(OC)c(OC)cc2OC)nc1	none
O=C(NC1CCCCC1)C(c1ccc(F)cc1)N(C(=O)Cc1ccsc1)c1ccc(F)cc1 (centres undefined)	T cruzi inh 74 (no result: HIF activator)
C[C@@H]1CN([C@H](C)CO)C(=O)c2cc(-c3cncnc3)cnc2O[C@@H]1CN(C)C(=O)Cc1ccccc1	none (no result: HIF activator, T cruzi inh, AI-2 QS mod)
COCC(=O)Nc1ccc2c(c1)C(=O)N(C)C[C@H](OC)[C@@H](C)CN(C(=O)NC(C)C)[C@@H](C)CO2	none (no result: HIF activator, T cruzi inh, AI-2 QS mod)
CCOC(=O)c1c(NC(=O)c2ccc(C)cc2)sc2c1CC(C)(C)NC2(C)C	none (no result: ARNT TACC3 PPI)
O=C1N=C(N2CCCC2)S/C1=C\c1cn[nH]c1-c1ccccc1	none (no result: ARNT TACC3 PPI)
O=C(CNC1CCCCC1)Nc1ccc([N+](=O)[O-])cc1C(=O)Nc1ccccc1F	none
Cc1ccc(-c2cc(C(=O)N3N=C(C(F)F)CC3(O)C(F)F)c3ccccc3n2)cc1C (centres undefined)	T cruzi inh 64
O=C(COc1ccccc1)N(Cc1cccc(F)c1)C1CCS(=O)(=O)C1 (centres undefined)	HIF activator 18
CCCNC(=O)C[C@H]1CC[C@H]2[C@@H](COc3ccc(NC(=O)COC)cc3C(=O)N2C)O1	none (no result: HIF activator, T cruzi inh, AI-2 QS mod)
COc1cccc(C(=O)OC2CCN(C)CC2)c1	T cruzi inh 70
COc1cccc(NC(=O)COC(=O)c2c3c(nc4ccccc24)CCC(C)C3)c1 (centres undefined)	T cruzi inh 73
COc1ccc(CN2CCC(N(CCc3ccccc3)Cc3ccccc3)CC2)c(OC)c1	T cruzi inh 60
COc1ccc(/C=C/C(=O)NC(=S)NNC(=O)c2cccnc2)cc1OC	none
Cc1cc(=O)[nH]c(N/N=C/c2ccc(O)c(O)c2)n1	ARNT TACC3 PPI 67
Cc1ccc(-c2nnc(N3CCCCCC3)c3ccccc23)cc1	T cruzi inh 64
Cc1c(Cl)cccc1NC(=O)COC(=O)c1c2c(nc3ccccc13)CCN(Cc1ccccc1)C2	T cruzi inh 68
CCCn1nc(C(=O)Nc2nc(-c3ccccn3)cs2)c2ccccc2c1=O	ARNT TACC3 PPI 50.5 (no result: HIF activator, T cruzi inh, AI-2 QS mod)
CCCC(=O)Nc1ccc2c(c1)OC[C@H](C)N(C(=O)CC)C[C@@H](C)[C@@H](OC)CN(C)C2=O	none (no result: HIF activator, T cruzi inh, AI-2 QS mod)
CC(=O)Oc1ccccc1/C=C/c1nc2ccccc2c(=O)o1	none
C[C@H](CO)N1C[C@H](C)[C@@H](CN(C)C(=O)Nc2cccc3ccccc23)Oc2ccc(NC(=O)Cc3cn(C)c4ccccc34)cc2C1=O	none (no result: HIF activator, T cruzi inh, AI-2 QS mod)
CCn1c(SCc2ccc(OC)c(F)c2)nc2ccccc2c1=O	none
CC(=O)Nc1nc(NC(=O)/C=C/c2ccccc2)n(-c2ccccc2)n1	HIF activator 10.4
CCN(CC)CCn1nc2c3c(cccc3c1=O)-c1ccccc1-2	HIF activator 29, T cruzi inh 58
CCC(=O)Nc1nnc(-c2ccco2)o1	none
Cc1ccc(CNC(=O)CSc2nc3c(sc4ccccc43)c(=O)n2CCCN2CCCC2)cc1	T cruzi inh 64
C[C@@H]1CN([C@@H](C)CO)C(=O)c2cc(NC(=O)c3ccccc3)ccc2O[C@@H](C)CCCCO[C@H]1CN(C)S(=O)(=O)c1ccc(Cl)cc1	none (no result: HIF activator, T cruzi inh, AI-2 QS mod)
COC(=O)C[C@@H]1CC[C@@H]2[C@H](COc3ccc(NC(=O)NC(C)C)cc3C(=O)N2C)O1	none (no result: HIF activator, T cruzi inh, AI-2 QS mod)
Cc1ccc(CN2CCN(/N=C/c3ccc(Cl)c([N+](=O)[O-])c3)CC2)cc1	T cruzi inh 62
COc1ccc(/C(C)=N/NC(=O)c2ccncc2)cc1	ARNT TACC3 PPI 47
CN1CCC(N(C)S(=O)(=O)c2ccc(NC(=O)Cc3ccc(F)cc3)cc2)CC1	none (no result: HIF activator, T cruzi inh, AI-2 QS mod)
COc1ccc(S(=O)(=O)N(C)C[C@H]2Oc3ccc(NC(=O)Nc4c(C)noc4C)cc3CC(=O)N([C@H](C)CO)C[C@@H]2C)cc1	none (no result: HIF activator, T cruzi inh, AI-2 QS mod)
C=CCn1nc([N+](=O)[O-])nc1Sc1cccc2cccnc12	ARNT TACC3 PPI 74
C[C@@H]1CCCCO[C@H](CN(C)Cc2ccc(C(=O)O)cc2)[C@H](C)CN([C@H](C)CO)C(=O)c2cc(NC(=O)NC3CCCCC3)ccc2O1	none (no result: HIF activator, T cruzi inh, AI-2 QS mod)
Cc1ccc(N2CN(Cc3cccnc3)CNC2=S)cc1	T cruzi inh inconclusive
CC(=O)N(C)C[C@H]1Oc2cc(-c3cccc(C#N)c3)ccc2S(=O)(=O)N([C@@H](C)CO)C[C@H]1C	none (no result: HIF activator, T cruzi inh, AI-2 QS mod)
COc1ccc(/C(C)=N/N2C(=O)c3ccccc3NC2c2ccc(O)c(OC)c2)cc1 (centres undefined)	none
CCOC(=O)c1c(NC(=O)COc2ccccc2OCC)sc2c1CC(C)(C)NC2(C)C	none
O=C(CCN1C(=O)S/C(=C\c2ccc(F)cc2)C1=O)Nc1ccc(C(=O)O)c(O)c1	HIF activator 30

From PubChem BioAssay
